Data as given in PMC12815959 (Nature Communications, 2025).

What was measured:
[1] = biological target: T1, lipopolysaccharide-responsive beige-like anchor protein (LRBA) (Homo sapiens, UniProt P50851); experiment: ITC with purified LRBA PH domain; assay type: binding
Target sequence in this assay (P50851 2073-2489 limits assumed): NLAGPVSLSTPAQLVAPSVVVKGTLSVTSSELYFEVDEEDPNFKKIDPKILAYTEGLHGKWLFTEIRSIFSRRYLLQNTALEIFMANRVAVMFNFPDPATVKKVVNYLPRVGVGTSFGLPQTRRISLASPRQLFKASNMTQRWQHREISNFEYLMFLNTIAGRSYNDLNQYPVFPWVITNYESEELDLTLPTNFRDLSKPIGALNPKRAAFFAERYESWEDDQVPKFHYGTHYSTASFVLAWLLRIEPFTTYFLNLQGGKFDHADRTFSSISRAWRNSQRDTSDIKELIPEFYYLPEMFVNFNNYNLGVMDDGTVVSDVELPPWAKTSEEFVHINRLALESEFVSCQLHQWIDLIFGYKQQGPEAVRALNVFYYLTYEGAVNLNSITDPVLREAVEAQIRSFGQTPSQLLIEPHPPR

[2] = biological target: T1, lipopolysaccharide-responsive beige-like anchor protein (LRBA); experiment: Nluc complementation with purified LRBA PH; assay type: cell-based
Outline: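 HEK293T cells were transfected with three plasmids and treated with test compound in DMEM assay medium at 250.00, 100.00, 33.30, 10.00, 3.33, 1.00, 0.33, 0.10, 0.03 and 0.01 μM. Inhibition of the CTLA4–LRBA interaction was read as the Nluc/Firefly luciferase ratio by dual-luciferase assay. In the cell-free format, Flag-purified Sm-LRBA PH was preincubated with compound for 2 h at 25 °C. Myc-purified CTLA4 CT-Lg was then added for 18 h at 25 °C.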
Target sequence in this assay (P50851 2073-2489): as the sequence (P50851 2073-2489 limits assumed) above
Target sequence in this assay (P16410 36-223, further chain): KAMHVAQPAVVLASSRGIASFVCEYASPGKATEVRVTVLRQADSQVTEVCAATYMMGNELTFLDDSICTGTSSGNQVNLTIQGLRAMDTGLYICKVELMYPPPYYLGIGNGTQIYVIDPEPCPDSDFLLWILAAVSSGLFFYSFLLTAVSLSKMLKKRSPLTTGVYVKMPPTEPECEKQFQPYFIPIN

Kd [1] | IC50 [2] | SMILES
19.6 µM |  | c1ccc2ncc(-c3ccnc(N4CCNCC4)n3)cc2c1 [LC427, 3-(2-(piperazin-1-yl)pyrimidin-4-yl) quinoline]
 | 0.34 µM | NCC1CCN(c2nccc(-c3ccc4ccccc4c3)n2)CC1 [WAY-262611]
